ChEMBL document CHEMBL1143739, “SAR study of bicyclo[4.1.0]heptanes as melanin-concentrating hormone receptor R1 antagonists: taming hERG” (Bioorg Med Chem, 2007)
Activity calls are given as the source filed them. The rule behind the calls is not given here.

Tests used:
[1] = biological target: Melanin-concentrating hormone receptor 1 (Mus musculus) (UniProt Q8JZL2); assay: Ex vivo displacement of [125I]S36057 binding from mouse brain MCHR1 at 30 mg/kg, po after 6 hrs; format: functional, organism-based; design: dose 30 mg/kg
[2] = biological target: Melanin-concentrating hormone receptor 1 (Mus musculus) (UniProt Q8JZL2); assay: Ex vivo displacement of [125I]S36057 binding from mouse brain MCHR1 at 30 mg/kg, po after 24 hrs; format: functional, organism-based; design: dose 30 mg/kg
[3] = biological target: Melanin-concentrating hormone receptor 1 (Homo sapiens, UniProt Q99705); assay: Displacement of [125I]MCH from MCHR1 expressed in CHO cells; format: cell-based
Outline: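 Human MCH R1, CHO cell membranes (0.1 mg/mL) on SPA beads (1 mg/mL). Buffer: 25 mM HEPES, 10 mM MgCl2, 5 mM MnCl2, 0.1% BSA, pH 7.4. Incubation 2–4 h at room temperature, scintillation count. Ki by non-linear regression; mean ± range of two determinations, each in quadruplicate.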

[4] = biological target: T1, hERG (KCNH2) (Homo sapiens, UniProt Q12809); assay: (§1) Inhibition of hERG expressed in CHO cells at 5 ug/mL by rubidium efflux assay; format: toxicity, cell-based; settings: CHO cells that express hERG
Outline: (§2)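 hERG-CHO cells plated 24 h, then loaded 3 h in HEPES-buffered saline with 5.4 mM RbCl. Compound added and equilibrated 30 min at 37 °C. Cells washed three times in Rb-free saline (5.4 mM KCl), then depolarized 5 min with 45.4 mM KCl.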

[5] = biological target: Voltage-gated inwardly rectifying potassium channel KCNH2 (Homo sapiens, UniProt Q12809); assay: as §1; format: toxicity, cell-based; settings: cho; outline: as §2
[6] = biological target: T1, hERG (KCNH2); assay: Inhibition of hERG expressed in CHO cells at […] by rubidium efflux assay; format: toxicity, cell-based; settings: CHO cells that express hERG

Sequence of Melanin-concentrating hormone receptor 1 (Q99705 whole entry): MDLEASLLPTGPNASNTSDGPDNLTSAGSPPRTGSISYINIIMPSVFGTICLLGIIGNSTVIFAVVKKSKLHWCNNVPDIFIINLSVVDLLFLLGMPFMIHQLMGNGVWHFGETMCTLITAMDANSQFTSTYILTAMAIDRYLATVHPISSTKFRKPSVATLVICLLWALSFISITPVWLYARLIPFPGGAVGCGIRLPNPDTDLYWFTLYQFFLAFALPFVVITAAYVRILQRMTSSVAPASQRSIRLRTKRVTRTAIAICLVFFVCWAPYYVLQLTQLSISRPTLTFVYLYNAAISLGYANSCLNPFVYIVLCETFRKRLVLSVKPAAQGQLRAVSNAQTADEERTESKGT
Sequence of Melanin-concentrating hormone receptor 1 (Mus musculus) (Q8JZL2 whole entry): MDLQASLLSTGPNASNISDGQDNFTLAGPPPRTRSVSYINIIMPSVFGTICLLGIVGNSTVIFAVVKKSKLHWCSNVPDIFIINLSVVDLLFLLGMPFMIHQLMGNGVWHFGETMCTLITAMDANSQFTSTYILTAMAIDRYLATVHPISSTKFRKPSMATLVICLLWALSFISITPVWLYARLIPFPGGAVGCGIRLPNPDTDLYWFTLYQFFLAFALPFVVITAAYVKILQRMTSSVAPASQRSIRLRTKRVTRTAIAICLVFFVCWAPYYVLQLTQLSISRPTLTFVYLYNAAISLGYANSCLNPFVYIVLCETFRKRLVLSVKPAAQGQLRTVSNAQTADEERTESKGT
T1 sequence (Q12809 whole entry): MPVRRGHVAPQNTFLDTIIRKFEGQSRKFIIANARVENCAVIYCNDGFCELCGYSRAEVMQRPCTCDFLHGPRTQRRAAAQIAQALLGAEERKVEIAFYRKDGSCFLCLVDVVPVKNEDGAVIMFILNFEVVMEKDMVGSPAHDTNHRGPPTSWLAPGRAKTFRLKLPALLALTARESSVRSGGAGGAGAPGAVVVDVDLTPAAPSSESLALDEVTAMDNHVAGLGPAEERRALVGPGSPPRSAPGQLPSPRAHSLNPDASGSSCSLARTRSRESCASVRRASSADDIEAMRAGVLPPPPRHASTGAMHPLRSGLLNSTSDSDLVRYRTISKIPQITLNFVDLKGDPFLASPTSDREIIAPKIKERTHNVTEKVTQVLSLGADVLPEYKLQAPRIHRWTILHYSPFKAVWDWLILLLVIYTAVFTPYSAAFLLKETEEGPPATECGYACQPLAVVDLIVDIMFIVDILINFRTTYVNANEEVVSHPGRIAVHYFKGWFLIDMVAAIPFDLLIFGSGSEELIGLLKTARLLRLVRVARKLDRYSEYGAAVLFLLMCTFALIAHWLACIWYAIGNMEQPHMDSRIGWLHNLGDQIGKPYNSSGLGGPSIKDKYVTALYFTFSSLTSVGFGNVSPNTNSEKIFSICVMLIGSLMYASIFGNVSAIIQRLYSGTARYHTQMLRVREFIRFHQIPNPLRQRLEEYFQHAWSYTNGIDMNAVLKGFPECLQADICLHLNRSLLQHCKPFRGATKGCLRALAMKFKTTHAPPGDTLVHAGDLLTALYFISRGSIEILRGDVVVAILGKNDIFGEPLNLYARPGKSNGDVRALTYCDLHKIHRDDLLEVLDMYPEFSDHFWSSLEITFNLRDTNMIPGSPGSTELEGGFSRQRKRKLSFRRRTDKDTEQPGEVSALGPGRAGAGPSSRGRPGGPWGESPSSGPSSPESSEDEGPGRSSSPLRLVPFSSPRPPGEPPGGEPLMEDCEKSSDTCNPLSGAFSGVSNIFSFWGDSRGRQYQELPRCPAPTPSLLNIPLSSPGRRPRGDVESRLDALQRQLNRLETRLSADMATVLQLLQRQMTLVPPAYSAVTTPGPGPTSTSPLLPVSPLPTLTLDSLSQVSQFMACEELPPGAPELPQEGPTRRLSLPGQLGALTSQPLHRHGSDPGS
Sequence of Voltage-gated inwardly rectifying potassium channel KCNH2 (Q12809 whole entry): as above

| Compound | Activity [1] [%] | Activity [2] | Ki [3] [nM] | inhibition at 5 ug/mL [4] [%] | Activity [5] | inhibition at […] [6] [%] |
| --- | --- | --- | --- | --- | --- | --- |
| CC(C)N(CCN(C(=O)Nc1cc(Cl)nc(Cl)c1)[C@@H]1CC[C@]2(c3cccc(C#N)c3)CC2C1)C(C)C (stereo in doubt; 13) | 99 | 58% | – | – | – | – |
| N#Cc1ccc(C2=CCC(N(CCN3CCCC3)C(=O)Nc3ccc(F)c(Cl)c3)CC2)s1 (centres undefined) | 84 | 97% | 4.2 | 74 | – | – |
| CC(C)N(CCO)CCN(C(=O)Nc1cc(Cl)nc(Cl)c1)[C@@H]1CC[C@]2(c3cccc(C#N)c3)CC2C1 (some centres undefined) | 99 | inactive | 1.6 | – | Not Active | – |
| NCc1ncc(C2=CCC(N(CCN3CCCC3)C(=O)Nc3ccc(F)c(Cl)c3)CC2)s1 (centres undefined) | 88 | 75% | 13 | 10 | – | – |
| O=C(Nc1ccc(F)c(Cl)c1)N(CCN1CCCC1)C1CC=C(c2cccnc2)CC1 (centres undefined) | 16 | – | 30 | – | – | – |
| CN(C)Cc1cccc([C@]23CC[C@@H](N(CC4CCN(S(C)(=O)=O)CC4)C(=O)Nc4ccc(F)c(Cl)c4)CC2C3)c1 (some centres undefined) | 26 | – | 15 | 8 | – | 7 |
| CC(C)N(CCF)CCN(C(=O)Nc1ccc(F)c(Cl)c1)[C@@H]1CC[C@]2(c3cccc(C#N)c3)CC2C1 (some centres undefined) | 81 | 66% | 12 | 50 | – | – |
| CN(C)Cc1cccc([C@]23CC[C@@H](N(CC4CCN(S(C)(=O)=O)CC4)C(=O)Nc4cc(Cl)nc(Cl)c4)CC2C3)c1 (some centres undefined) | 0 | – | 3.3 | 7 | – | 8 |
| CC(C)N(CCO)CCN(C(=O)Nc1ccc(F)c(Cl)c1)[C@@H]1CC[C@]2(c3cccc(C#N)c3)CC2C1 (some centres undefined) | 73 | 38% | 8.7 | 88 | – | – |
| CO/N=C/c1cccc([C@]23CC[C@@H](N(CCN(C(C)C)C(C)C)C(=O)Nc4ccc(F)c(Cl)c4)CC2C3)c1 (some centres undefined) | 62 | inactive | 4.1 | 76 | – | – |
| CS(=O)(=O)N1CCC(CN(C(=O)Nc2cc(Cl)nc(Cl)c2)[C@@H]2CC[C@]3(c4cccc(CN5CC[C@H](O)C5)c4)CC3C2)CC1 (some centres undefined) | 1 | – | 8.9 | 0 | – | -7 |
| N#Cc1cccc([C@]23CC[C@@H](N(CCN4CC[C@@H](O)C4)C(=O)Nc4ccc(F)c(Cl)c4)CC2C3)c1 (some centres undefined) | 49 | inactive | – | 80 | – | – |
| CC(C)N(CCN(C(=O)Nc1ccc(F)c(Cl)c1)[C@@H]1CC[C@]2(c3cccc(C#N)c3)CC2C1)[C@H](C)CO (some centres undefined) | 73 | 25% | 9.4 | – | Not Active | – |
| N#Cc1cccc([C@]23CC[C@@H](N(CCN4CCC[C@H]4CO)C(=O)Nc4ccc(F)c(Cl)c4)CC2C3)c1 (some centres undefined) | 78 | inactive | – | 75 | – | – |
| NCc1cnc(C2=CCC(N(CCN3CCCC3)C(=O)Nc3ccc(F)c(Cl)c3)CC2)s1 (centres undefined) | 37 | – | 17 | 14 | – | – |
| CC1CC[C@@H](CO)N1CCN(C(=O)Nc1cc(Cl)nc(Cl)c1)[C@@H]1CC[C@]2(c3cccc(C#N)c3)CC2C1 (some centres undefined) | 82 | 41% | 1.2 | 60 | – | – |
| CC(C)N(CCN(C(=O)Nc1ccc(F)c(Cl)c1)[C@@H]1CC[C@]2(c3cccc(C#N)c3)CC2C1)[C@@H](C)CO (some centres undefined) | 75 | 35% | 5.2 | 82 | – | – |
| CC(C)N(CCN(C(=O)Nc1cc(Cl)nc(Cl)c1)[C@@H]1CC[C@]2(c3cccc(C#N)c3)CC2C1)[C@@H](C)CO (some centres undefined) | 99 | 81% | 1.6 | 60 | – | – |

| Compound | Activity [1] [%] | Activity [2] | Ki [3] [nM] | inhibition at 5 ug/mL [4] [%] | Activity [5] | inhibition at […] [6] [%] |
| --- | --- | --- | --- | --- | --- | --- |
| CC(C)N(CCN(C(=O)Nc1ccc(F)c(Cl)c1)[C@@H]1CC[C@]2(c3cccc(C(N)=O)c3)CC2C1)C(C)C (some centres undefined) | – | – | 142 | 44 | – | 21 |
| N#Cc1cccc([C@]23CC[C@@H](N(CCNCCF)C(=O)Nc4cc(Cl)nc(Cl)c4)CC2C3)c1 (some centres undefined) | 89 | 32% | 4.4 | 84 | – | – |
| CS(=O)(=O)N1CCC(CN(C(=O)Nc2cccc(F)c2)[C@@H]2CC[C@]3(c4cccc(C#N)c4)CC3C2)CC1 (some centres undefined) | – | – | 9.7 | 47 | – | 25 |
| CC(C)N(CCF)CCN(C(=O)Nc1cc(Cl)nc(Cl)c1)[C@@H]1CC[C@]2(c3cccc(C#N)c3)CC2C1 (some centres undefined) | 99 | 97% | 10 | 50 | – | – |
| CS(=O)(=O)N1CCC(CN(C(=O)Nc2ccc(F)c(C(F)(F)F)c2)[C@@H]2CC[C@]3(c4cccc(C#N)c4)CC3C2)CC1 (some centres undefined) | – | – | 26 | -1 | – | -1 |
| CS(=O)(=O)N1CCC(CN(C(=O)Nc2ccc(F)c(Cl)c2)[C@@H]2CC[C@]3(c4cccc(CN)c4)CC3C2)CC1 (some centres undefined) | 0 | – | 9.9 | 14 | – | 8 |
| CC(=O)NCc1cccc([C@]23CC[C@@H](N(CCN(C(C)C)C(C)C)C(=O)Nc4ccc(F)c(Cl)c4)CC2C3)c1 (some centres undefined) | – | – | 31 | 78 | – | 62 |
| CC(C)N(CCN(C(=O)Nc1ccc(F)c(Cl)c1)[C@@H]1CC[C@]2(c3cccc(CN(C)C)c3)CC2C1)C(C)C (some centres undefined) | – | – | 13 | 5 | – | -1 |
| CC(C)N(CCN(C(=O)Nc1ccc(F)c(Cl)c1)[C@@H]1CC[C@]2(c3cccc(CN)c3)CC2C1)C(C)C (some centres undefined) | – | – | 2.3 | 32 | – | 22 |
| CC1CC[C@@H](CO)N1CCN(C(=O)Nc1ccc(F)c(Cl)c1)[C@@H]1CC[C@]2(c3cccc(C#N)c3)CC2C1 (some centres undefined) | 31 | 2% | 11 | 78 | – | – |
| CC(C)N(CCN(C(=O)Nc1ccc(F)c(Cl)c1)[C@@H]1CC[C@]2(c3cccc(CN4CCN(C)CC4)c3)CC2C1)C(C)C (some centres undefined) | – | – | 54 | 13 | – | 10 |
| CC(C)N(CCN(C(=O)Nc1ccc(F)c(Cl)c1)[C@@H]1CC[C@]2(c3cccc(CNS(C)(=O)=O)c3)CC2C1)C(C)C (some centres undefined) | – | – | 18 | 46 | – | 17 |
| NCc1ccc(C2=CCC(N(CCN3CCCC3)C(=O)Nc3ccc(F)c(Cl)c3)CC2)s1 (centres undefined) | 77 | 57% | 8.2 | 26 | – | – |
| CS(=O)(=O)N1CCC(CN(C(=O)Nc2cc(Cl)nc(Cl)c2)[C@@H]2CC[C@]3(c4cccc(CN)c4)CC3C2)CC1 (some centres undefined) | 0 | – | 2.4 | 3 | – | -1 |
| CC(C)NCCN(C(=O)Nc1cc(Cl)nc(Cl)c1)[C@@H]1CC[C@]2(c3cccc(C#N)c3)CC2C1 (some centres undefined) | 93 | 70% | 1.9 | – | Not Active | – |
| CC(=O)c1ccc(C2=CCC(N(CCN3CCCC3)C(=O)Nc3ccc(F)c(Cl)c3)CC2)s1 (centres undefined) | 59 | 3% | 31 | 43 | – | – |
| CC(C)N(CCN(C(=O)Nc1ccc(F)c(Cl)c1)[C@@H]1CC[C@]2(c3cccc(CN4CC[C@H](O)C4)c3)CC2C1)C(C)C (some centres undefined) | – | – | 21 | -1 | – | -4 |
| CC(C)N(CCN(C(=O)Nc1ccc(F)c(Cl)c1)[C@@H]1CC[C@]2(c3cccc(C#N)c3)CC2C1)C(C)C (some centres undefined) | 83 | inactive | 5 | 78 | – | 44 |
